Measured values published in ChEMBL document CHEMBL3351239, “Polyketide glycosides from Bionectria ochroleuca inhibit Candida albicans biofilm formation” (J Nat Prod, 2014).
In brackets after ≈: the same amount, converted by molar mass.

Key:
[1] = test system: Candida albicans; assay: Antimicrobial activity against Candida albicans SC5314 in presence of amphotericin B incubated for 48 hrs by XTT assay; format: functional; details: SC5314, 48 h
In short: (§1)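 Checkerboard assay: C. albicans seeded in 96-well format with test compound alone or combined with amphotericin B, in RPMI-1640 plus MOPS, for 48 h at 37 °C. Viability was read by XTT, with MIC = lowest concentration giving ≥80% metabolic reduction. FIC = MIC in combination / MIC alone for each agent; FICI = FICA + FICB.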

[2] = test system: Candida albicans; assay: Inhibition of biofilm formation of Candida albicans SC5314 incubated for 48 hrs by XTT assay; format: functional, organism-based; details: SC5314, 48 h
In short: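 SC5314 pregrown in BHI overnight at 37 °C, washed, and seeded at 2.5 × 10^3 cells/mL in RPMI-1640/MOPS pH 7.0 with diluted compounds (DMSO ≤1% v/v final) for 48 h at 37 °C. Nonadherent cells were removed by two PBS washes and fresh medium added. Biofilm was quantified by XTT at A492. IC50 = concentration at 50% of maximal biofilm formation. Triplicate wells, three separate occasions.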

[3] = test system: Candida albicans; assay: Growth inhibition of Candida albicans SC5314 assessed as reduction in reduction in metabolic activity incubated for 48 hrs by XTT assay; format: organism-based; details: SC5314, 48 h
In short: (§2)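 SC5314 grown overnight at 37 °C in BHI, washed in PBS and resuspended in RPMI-1640 with 0.17 M MOPS at pH 7.0. Cells at 2.5 × 10^3 cells/mL were exposed to serial dilutions from 20 mM DMSO stocks (final DMSO ≤1% v/v) for 48 h at 37 °C. Viability was read by XTT (0.1 mg/mL, 1 h, A492). MIC = lowest concentration giving ≥80% drop in metabolic activity, per CLSI M27-A3.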

[4] = test system: Candida albicans; assay: Potentiation of amphotericin B-induced antimicrobial effect against Candida albicans SC5314 assessed as ratio of MIC for compound plus amphotericin B to MIC for amphotericin B alone incubated for 48 hrs by XTT assay; format: functional; in short: as §1
[5] = test system: Candida albicans; assay: Potentiation of amphotericin B-induced antimicrobial effect against Candida albicans SC5314 assessed as ratio of MIC for compound plus amphotericin B to MIC for compound alone incubated for 48 hrs by XTT assay; format: functional; in short: as §1
[6] = test system: Candida albicans; assay: Antimicrobial activity against Candida albicans SC5314 incubated for 48 hrs by XTT assay; format: functional; details: SC5314, 48 h; in short: as §2
[7] = test system: Candida albicans; assay: Potentiation of amphotericin B-induced antimicrobial effect against Candida albicans SC5314 incubated for 48 hrs by XTT assay; format: functional; in short: as §1

| SMILES | MIC80 [1] [µM] | MIC80 [6] [µM] | IC50 [2] [µM] | IC50 [3] [µM] | Ratio [4] | Ratio [5] | fractional inhibitory concentration index (FICI) [7] |
| --- | --- | --- | --- | --- | --- | --- | --- |
| CC[C@H](C)C[C@H](C)C[C@H](C)[C@@H](O[C@@H]1O[C@H](COC(C)=O)[C@@H](O)[C@H](O)[C@@H]1O)[C@@H](C)/C=C(\C)[C@@H](O)[C@@H](C)/C=C(\C)[C@@H](O)[C@@H](C)/C=C(\C)C(=O)OC[C@@H](O)[C@@H](O)[C@H](O)[C@H](O)CO | 1.25 | 50 (≈ 42.5 µg/mL) | 1.5 | 36.3 | 0.25 | 0.03 | 0.28 |
| CC[C@H](C)C[C@H](C)C[C@H](C)[C@@H](O[C@@H]1O[C@H](COC(C)=O)[C@@H](O)[C@H](O)[C@@H]1O)[C@@H](C)/C=C(\C)[C@@H](O)[C@@H](C)/C=C(\C)[C@@H](O)[C@@H](C)/C=C(\C)C(=O)OC[C@@H](O)[C@@H](O)[C@H](O)CO | 1.25 | 50 (≈ 41 µg/mL) | 1.2 | 41 | 0.25 | 0.03 | 0.28 |
| CC[C@H](C)C[C@H](C)C[C@H](C)[C@@H](O[C@@H]1O[C@H](COC(C)=O)[C@@H](O)[C@H](O)[C@@H]1O)[C@@H](C)/C=C(\C)[C@@H](O)[C@@H](C)/C=C(\C)[C@@H](O)[C@@H](C)/C=C(\C)[C@@H](O)[C@@H](C)C(=O)OC[C@@H](O)[C@@H](O)[C@H](O)[C@H](O)CO | 1.25 | 50 (≈ 45.4 µg/mL) | 1.5 | 24.1 | 0.25 | 0.03 | 0.28 |
| CC[C@H](C)C[C@H](C)C[C@H](C)[C@@H](O[C@@H]1O[C@H](CO)[C@@H](O)[C@H](O)[C@@H]1O)[C@@H](C)/C=C(\C)[C@@H](O)[C@@H](C)/C=C(\C)[C@@H](O)[C@@H](C)/C=C(\C)[C@@H](O)[C@@H](C)C(=O)O | 5 | > 100 | 2.4 | > 100 | 0.25 | <0.05 | <0.3 |
| CCCCCC#CCC#CCC#CCC#CCCCC(=O)O | – | – | 3.4 | > 100 | – | – | – |

The next lines start with results.

| MIC80 [1] [µM] | MIC80 [6] [µM] | SMILES | IC50 [2] [µM] | IC50 [3] [µM] | Ratio [4] | Ratio [5] | fractional inhibitory concentration index (FICI) [7] |
| --- | --- | --- | --- | --- | --- | --- | --- |
| 5 | > 100 | CC[C@H](C)C[C@H](C)C[C@H](C)[C@@H](O[C@@H]1O[C@H](CO)[C@@H](O)[C@H](O)[C@@H]1O)[C@@H](C)/C=C(\C)[C@@H](O)[C@@H](C)/C=C(\C)[C@@H](O)[C@@H](C)/C=C(\C)C(=O)OC[C@@H](O)[C@@H](O)[C@H](O)[C@H](O)CO | 1.1 | > 100 | 0.25 | <0.05 | <0.3 |
| 1.25 | > 100 | CC[C@H](C)C[C@H](C)C[C@H](C)[C@@H](O[C@@H]1O[C@H](CO)[C@@H](O)[C@H](O)[C@@H]1O)[C@@H](C)/C=C(\C)[C@@H](O)[C@@H](C)/C=C(\C)[C@@H](O)[C@@H](C)/C=C(\C)C(=O)OC[C@@H](O)[C@@H](O)[C@H](O)CO | 1.5 | > 100 | 0.25 | <0.01 | <0.26 |
| 5 | > 100 | CCC(C)CC(C)CC(C)C(O[C@@H]1O[C@H](CO)[C@@H](O)[C@H](O)[C@@H]1O)C(C)/C=C(\C)C(O)C(C)/C=C(\C)C(O)C(C)C(=O)O (stereo partly specified) | 5 | > 100 | 0.25 | <0.05 | <0.3 |
